According to ChEMBL document CHEMBL1131041 (J Med Chem, 1998):

What was measured:
[1] = biological target: T1, Kappa-type opioid receptor (Cavia porcellus, UniProt P41144); assay: Displacement of [125I]OXY from Opioid receptor kappa 2b of guinea pig brain membranes (pretreated with BIT(mu) and FIT(delta) and in the presence of (-)U50,488)
How it was run: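 Guinea pig brain membranes depleted of μ/δ sites by BIT and FIT, labelled with 0.01 nM [125I]IOXY in presence of 5 μM (−)U50,488. Incubation 4–6 h at 4 °C in 50 mM Tris-HCl pH 7.4 with 10 mM NaCl, protease inhibitors and 1 μg/mL captopril.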

[2] = organism: Mus musculus; assay: (§1) Partial agonist activity expressed as inhibition of contraction of mouse vas deferens (MVD) smooth muscle at 1 uM conc.; format: functional, organism-based; conditions: Muscle tissue
How it was run: (§2)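 Agonist action on electrically driven tissues at 37 °C: GPI (1 g tension, 0.4-ms pulses) and Mg-free MVD (0.5 g, 2-ms pulses), 0.1 Hz. Percent inhibition of contraction height read 10 min after 1 μM compound; for stronger agonists, IC50 from concentration–response curves (2–4 tissues, nonlinear least squares). Selectivity = GPI IC50/MVD IC50.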

[3] = biological target: T2, Delta-type opioid receptor (Rattus norvegicus, UniProt P33533); assay: Displacement of [3H]DADLE from morphine-insensitive Opioid receptor delta 1 (presence of 50 nM morphine) of rat brain membranes; format: cell membranes, Membrane
T2 sequence (P33533 whole entry): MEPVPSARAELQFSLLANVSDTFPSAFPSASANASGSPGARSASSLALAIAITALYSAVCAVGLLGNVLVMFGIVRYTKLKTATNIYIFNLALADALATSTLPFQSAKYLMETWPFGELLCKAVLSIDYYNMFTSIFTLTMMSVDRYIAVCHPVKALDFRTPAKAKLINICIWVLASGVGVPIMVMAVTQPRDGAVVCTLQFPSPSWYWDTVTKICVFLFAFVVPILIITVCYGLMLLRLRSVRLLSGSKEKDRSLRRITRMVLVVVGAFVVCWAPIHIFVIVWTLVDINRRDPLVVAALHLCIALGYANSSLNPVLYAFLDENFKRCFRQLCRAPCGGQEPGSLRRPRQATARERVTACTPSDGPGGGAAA
How it was run: (§3)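 Rat brain membranes pretreated with (+)-trans-[…], labelled with 2.0 nM [3H]DADLE, plus 50 nM morphine (δcx-2) or 300 nM DELT-II (δcx-1). Incubation 4–6 h at 25 °C in 10 mM Tris-HCl pH 7.4 with 100 mM NaCl, 3 mM MnCl2, 2 μM GTP, 5 mM 2-mercaptoethanol and protease inhibitors. 8–10 concentrations, twice.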

[4] = biological target: Opioid receptors; mu & delta (Homo sapiens) (UniProt P41143+P35372); assay: IC50 selectivity for mu receptor of guinea pig Ileum (GPI) and delta receptor of delta opioid receptor of mouse vas deferens (MVD) smooth muscle preparation; format: tissue-based; how it was run: as §2
Opioid receptors; mu & delta (Homo sapiens), sequence (P35372 whole entry, looked up): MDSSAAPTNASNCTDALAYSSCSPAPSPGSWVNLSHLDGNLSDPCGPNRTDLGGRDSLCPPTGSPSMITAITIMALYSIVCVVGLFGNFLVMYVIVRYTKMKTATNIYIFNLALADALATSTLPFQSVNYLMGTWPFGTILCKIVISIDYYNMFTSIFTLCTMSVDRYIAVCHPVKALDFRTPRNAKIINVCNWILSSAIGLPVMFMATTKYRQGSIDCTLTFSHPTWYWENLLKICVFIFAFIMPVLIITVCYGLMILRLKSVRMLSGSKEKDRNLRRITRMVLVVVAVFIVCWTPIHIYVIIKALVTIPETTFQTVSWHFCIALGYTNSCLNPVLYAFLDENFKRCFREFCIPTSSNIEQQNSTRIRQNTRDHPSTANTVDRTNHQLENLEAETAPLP
Opioid receptors; mu & delta (Homo sapiens), sequence (P41143 whole entry, looked up): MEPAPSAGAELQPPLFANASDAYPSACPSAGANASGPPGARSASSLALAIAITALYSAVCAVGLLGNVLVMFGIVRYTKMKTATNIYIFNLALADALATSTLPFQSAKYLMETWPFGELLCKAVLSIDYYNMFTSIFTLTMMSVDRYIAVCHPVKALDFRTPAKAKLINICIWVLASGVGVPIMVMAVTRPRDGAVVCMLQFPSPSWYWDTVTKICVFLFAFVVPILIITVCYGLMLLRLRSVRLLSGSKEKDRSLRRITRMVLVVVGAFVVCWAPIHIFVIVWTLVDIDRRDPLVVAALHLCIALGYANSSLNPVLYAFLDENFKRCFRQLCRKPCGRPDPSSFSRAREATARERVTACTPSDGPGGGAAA

[5] = biological target: T2, Delta-type opioid receptor; assay: Displacement of [3H]DADLE from morphine-sensitive Opioid receptor delta 1 (presence of 300 nM DELT-II) of rat brain membranes; format: cell membranes, Membrane; how it was run: as §3
[6] = biological target: Opioid receptors; mu & delta (Rattus norvegicus) (UniProt P33533+P33535); assay: Relative affinity for mu and delta receptors in rat brain membranes; format: cell membranes
Opioid receptors; mu & delta (Rattus norvegicus), sequence (P33533 whole entry, looked up): as the sequence (P33533 whole entry) above
Opioid receptors; mu & delta (Rattus norvegicus), sequence (P33535 whole entry, looked up): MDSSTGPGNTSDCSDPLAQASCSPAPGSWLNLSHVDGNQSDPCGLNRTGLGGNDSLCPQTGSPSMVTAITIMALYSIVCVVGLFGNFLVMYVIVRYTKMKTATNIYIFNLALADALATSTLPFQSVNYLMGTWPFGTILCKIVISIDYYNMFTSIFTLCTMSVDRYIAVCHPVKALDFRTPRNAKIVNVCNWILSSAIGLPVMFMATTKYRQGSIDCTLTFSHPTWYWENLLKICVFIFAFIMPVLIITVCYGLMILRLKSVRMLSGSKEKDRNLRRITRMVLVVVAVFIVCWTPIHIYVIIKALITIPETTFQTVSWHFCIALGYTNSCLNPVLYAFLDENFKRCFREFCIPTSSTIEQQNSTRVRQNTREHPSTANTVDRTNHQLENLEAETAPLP

[7] = biological target: T1, Kappa-type opioid receptor; assay: Displacement of [3H]U-69593 from Opioid receptor kappa 1 of guinea pig brain membranes (pretreated with BIT and FIT to block mu and delta sites)
How it was run: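 Guinea pig brain membranes pretreated with BIT and FIT, labelled with [3H]U69,593. Incubation 4–6 h at 25 °C in 50 mM Tris-HCl pH 7.4 with protease inhibitors and 1 μg/mL captopril. Nonspecific binding with 1 μM U69,593. 8–10 concentrations, twice.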

[8] = Relative affinity for guinea pig kappa1 and rat delta receptors
[9] = biological target: T2, Delta-type opioid receptor; assay: Displacement of [3H]DADLE from Opioid receptor delta 1 of rat brain membranes (DAMGO quenching mu receptor); format: cell membranes, Membrane
How it was run: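 Rat brain membranes labelled with [3H]DADLE. Incubation 3–4 h at 25 °C in 10 mM Tris-HCl pH 7.4 with 100 mM choline chloride, 3 mM MnCl2, 100 nM DAMGO (μ block) and protease inhibitors. Levallorphan 20 μM for nonspecific binding. 8–10 concentrations, duplicate runs.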

[10] = biological target: Delta-type opioid receptor (Mus musculus) (UniProt P32300); assay: Displacement of DPDPE from Opioid receptor delta 1 of mouse vas deferens (MVD) smooth muscle
Delta-type opioid receptor (Mus musculus), sequence (P32300 whole entry): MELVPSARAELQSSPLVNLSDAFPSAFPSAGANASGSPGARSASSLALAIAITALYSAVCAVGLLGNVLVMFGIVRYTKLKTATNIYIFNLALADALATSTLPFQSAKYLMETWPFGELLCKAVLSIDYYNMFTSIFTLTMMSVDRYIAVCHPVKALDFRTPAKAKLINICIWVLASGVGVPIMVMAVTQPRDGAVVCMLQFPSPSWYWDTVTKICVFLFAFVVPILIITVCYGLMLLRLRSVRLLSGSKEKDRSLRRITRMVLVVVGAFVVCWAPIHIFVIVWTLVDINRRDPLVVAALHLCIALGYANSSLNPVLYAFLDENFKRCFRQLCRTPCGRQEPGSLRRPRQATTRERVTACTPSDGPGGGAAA
How it was run: (§4)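 Mouse vas deferens (male ICR, 25–40 g) in Mg-free oxygenated Krebs at 37 °C, 0.5 g tension; transmural 0.1 Hz, 2-ms pulses, supramaximal voltage. Control DPDPE curve first; then 1 μM compound 30 min, 30 min wash, cumulative DPDPE curve (3-min steps) repeated. IC50 ratio = shifted/control IC50; Ke = [antagonist]/(ratio − 1); n ≥ 3.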

[11] = organism: Cavia porcellus; assay: (§5) Partial agonist activity expressed as inhibition of contraction of guinea pig ileal longitudinal muscle myenteric plexus (GPI) at 1 uM conc.; format: functional, organism-based; conditions: Muscle tissue; how it was run: as §2
[12] = biological target: Delta-type opioid receptor (Mus musculus) (UniProt P32300); assay: Displacement of DPDPE from Opioid receptor delta 1 of mouse vas deferens (MVD)smooth muscle; how it was run: as §4
[13] = biological target: Mu-type opioid receptor (Rattus norvegicus, UniProt P33535); assay: Displacement of [3H]DAMGO from Opioid receptor mu 1 of rat brain membranes; format: cell membranes, Membrane
Mu-type opioid receptor, sequence (P33535 whole entry): as the sequence (P33535 whole entry, looked up) above
How it was run: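 Rat brain membranes labelled with [3H]DAMGO. Incubation 4 h at 25 °C in 50 mM Tris-HCl pH 7.4 with protease inhibitor cocktail. Nonspecific binding defined with 20 μM levallorphan. 8–10 test concentrations, run twice; IC50 and slope factor derived.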

[14] = Selectivity for mu receptor of guinea pig Ileum (GPI) and delta receptor of delta opioid receptor of mouse vas deferens (MVD) smooth muscle preparation; format: tissue-based
[15] = organism: Cavia porcellus; assay: as §5; format: functional, Muscle tissue; how it was run: as §2
[16] = organism: Mus musculus; assay: as §1; format: functional, Muscle tissue; how it was run: as §2
[17] = organism: Cavia porcellus; assay: Binding affinity of compound was measured on electrically stimulated guinea pig ileal longitudinal muscle myenteric plexus (GPI) preparation using PL017 as standard antagonist; format: functional; conditions: Muscle tissue
How it was run: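 Electrically stimulated guinea pig ileum longitudinal muscle–myenteric plexus (male Hartley, 250–500 g) in oxygenated Krebs at 37 °C, 1 g tension; 0.1 Hz, 0.4-ms pulses. Tissue preincubated 30 min with 1 μM compound, washed 30 min, then cumulative PL-017 curve repeated. Ke = [antagonist]/(IC50 ratio − 1); n ≥ 3.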

[18] = biological target: Mu-type opioid receptor (Mus musculus) (UniProt P42866); assay: Compound was tested for antagonist activity against Opioid receptor mu 1 on electrically stimulated guinea pig ileal longitudinal muscle myenteric plexus (GPI) using PL017 as antagonist ligand. IC50 ratio = IC50(agonist)/IC50 (control); format: functional; conditions: Cavia porcellus; target entry is the homologue from another species
Mu-type opioid receptor (Mus musculus), sequence (P42866 whole entry): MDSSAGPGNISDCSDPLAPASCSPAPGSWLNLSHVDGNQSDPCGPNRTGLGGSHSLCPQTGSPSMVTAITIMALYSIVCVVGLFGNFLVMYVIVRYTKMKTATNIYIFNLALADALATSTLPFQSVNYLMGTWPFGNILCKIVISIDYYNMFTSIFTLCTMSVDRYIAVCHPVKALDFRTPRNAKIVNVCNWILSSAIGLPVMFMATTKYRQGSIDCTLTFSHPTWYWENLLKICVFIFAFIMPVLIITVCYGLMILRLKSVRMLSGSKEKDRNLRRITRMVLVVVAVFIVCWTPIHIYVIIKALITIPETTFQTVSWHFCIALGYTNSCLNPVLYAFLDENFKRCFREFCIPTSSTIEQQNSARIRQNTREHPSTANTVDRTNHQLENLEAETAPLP
How it was run: (§6)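 Guinea pig ileum longitudinal muscle–myenteric plexus (male Hartley, 250–500 g) in oxygenated Krebs at 37 °C, 1 g tension; 0.1 Hz, 0.4-ms pulses, supramaximal voltage. Control PL-017 curve first; 1 μM compound 30 min, 30 min wash, cumulative PL-017 curve repeated. IC50 ratio = antagonized/unantagonized IC50; n ≥ 3.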

[19] = organism: Mus musculus; conditions: Muscle tissue
[20] = biological target: Delta-type opioid receptor (Mus musculus) (UniProt P32300)
[21] = biological target: Mu-type opioid receptor (Mus musculus) (UniProt P42866); assay: Compound was tested for antagonist activity against dOpioid receptor mu 1 on electrically stimulated guinea pig ileal longitudinal muscle myenteric plexus (GPI) using PL017as standard antagonist; e denotes 'the agonist effects precluded the determination of antagonist effects'; format: functional; conditions: Cavia porcellus; filed as agonist; target entry is the homologue from another species; how it was run: as §6
[22] = biological target: Delta-type opioid receptor (Mus musculus) (UniProt P32300); assay: Compound was tested for antagonist activity against Opioid receptor delta 1 on mouse vas deferens (MVD) smooth muscle preparation using DPDPE as antagonist ligand; e denotes the agonist effects precluded the determination of antagonist effects; format: functional; conditions: filed as agonist; how it was run: as §4

T1 sequence (P41144 whole entry): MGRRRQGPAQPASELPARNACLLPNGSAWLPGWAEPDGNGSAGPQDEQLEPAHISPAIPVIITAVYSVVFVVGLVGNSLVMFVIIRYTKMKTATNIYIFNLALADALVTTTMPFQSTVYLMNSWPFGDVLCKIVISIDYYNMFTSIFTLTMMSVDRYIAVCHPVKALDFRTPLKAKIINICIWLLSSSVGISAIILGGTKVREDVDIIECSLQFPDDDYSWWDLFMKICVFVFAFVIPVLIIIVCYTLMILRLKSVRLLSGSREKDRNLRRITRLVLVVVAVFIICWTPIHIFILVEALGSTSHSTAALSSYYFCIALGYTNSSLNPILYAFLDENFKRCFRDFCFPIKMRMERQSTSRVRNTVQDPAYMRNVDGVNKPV

Structure (SMILES) | Ki [1] [µM] | Ki [3] [µM] | Ki [5] [µM] | Selectivity ratio [6] | Ki [7] [µM] | Selectivity ratio [8] | Ki [9] [µM] | Ratio [10] | Ke [12] [nM] | Ki [13] [µM] | Selectivity ratio [14] | Max response [15] [%] | Max response [16] [%] | Ke [17] [nM] | Ratio [18] | also measured
Oc1ccc2c3c1OC1c4[nH]c5c(Oc6ccccc6)cccc5c4C[C@@]4(O)[C@@H](C2)N(CC2CC2)CC[C@]314 (stereo partly drawn) | 0.0568 | 0.00061 | 0.0187 | 48 | 0.0336 | 47 | 0.00071 | 4000 | 0.25 | 0.0342 | – | – | – | – | – | IC50 [2]: 4.1 µM; Selectivity ratio [4]: 0.11; IC50 [11]: 0.45 µM
Oc1ccc2c3c1OC1c4[nH]c5ccc(Oc6ccccc6)cc5c4C[C@@]4(O)[C@@H](C2)N(CC2CC2)CC[C@]314 (stereo partly drawn) | 0.199 | 0.0049 | 0.204 | 16 | 0.0752 | 4 | 0.0179 | 93 | 11 | 0.292 | 70 | 8 | 11 | 770 | – | –
Oc1ccc2c3c1OC1c4[nH]c5cccc(-c6ccccc6)c5c4C[C@@]4(O)[C@@H](C2)N(CC2CC2)CC[C@]314 (stereo partly drawn) | 0.435 | 0.127 | 0.284 | 29 | 2.97 | 57 | 0.0524 | 16 | 66 | 1.51 | 11 | 0 | 22 | 710 | 2.4 | –
Oc1ccc2c3c1O[C@H]1c4[nH]c5ccccc5c4C[C@@]4(O)[C@@H](C2)N(CC2CC2)CC[C@]314 [NALTRINDOLE] | 0.0199 | 0.00024 | 0.0123 | – | 0.0341 | – | 0.00029 | – | 0.49 | – | – | 18 | 16 | 43 | – | –
Oc1ccc2c3c1OC1c4[nH]c5c(OCc6ccccc6)cccc5c4C[C@@]4(O)[C@@H](C2)N(CC2CC2)CC[C@]314 (stereo partly drawn) | 0.112 | 0.0025 | 0.0733 | 51 | 0.258 | 83 | 0.0031 | 610 | 1.7 | 0.159 | – | – | – | – | – | IC50 [2]: 9.5 µM; Selectivity ratio [4]: 0.18; IC50 [11]: 1.7 µM
Oc1ccc2c3c1OC1c4[nH]c5ccc(OCc6ccccc6)cc5c4C[C@@]4(O)[C@@H](C2)N(CC2CC2)CC[C@]314 (stereo partly drawn) | 0.0858 | 0.0017 | 0.0149 | 18 | 0.0821 | 19 | 0.0044 | 210 | 4.8 | 0.081 | 117 | 24 | 35 | 560 | 2.8 | –
Oc1ccc2c3c1OC1c4[nH]c5ccc(-c6ccccc6)cc5c4C[C@@]4(O)[C@@H](C2)N(CC2CC2)CC[C@]314 (stereo partly drawn) | 0.186 | 0.0247 | 0.121 | 10 | 0.354 | 22 | 0.0158 | 110 | 9.4 | 0.165 | 12 | 0 | 25 | 110 | – | –
Oc1ccc2c3c1OC1c4[nH]c5cc(OCc6ccccc6)ccc5c4C[C@@]4(O)[C@@H](C2)N(CC2CC2)CC[C@]314 (stereo partly drawn) | 0.461 | 0.0063 | 0.201 | 101 | 0.47 | 70 | 0.0067 | 260 | – | 0.676 | – | 0 | 25 | – | – | Ke [19]: 3.9 nM
Oc1ccc2c3c1OC1c4[nH]c5cccc(Oc6ccccc6)c5c4C[C@@]4(O)[C@@H](C2)N(CC2CC2)CC[C@]314 (stereo partly drawn) | 0.353 | 0.114 | 0.395 | 21 | 1.31 | 19 | 0.0679 | – | 17 | 1.43 | 35 | 28 | 27 | 590 | 2.7 | –
Oc1ccc2c3c1OC1c4[nH]c5c(-c6ccccc6)cccc5c4C[C@@]4(O)[C@@H](C2)N(CC2CC2)CC[C@]314 (stereo partly drawn) | 0.0899 | 0.00046 | 0.0514 | 59 | 0.312 | 149 | 0.0021 | – | – | 0.124 | 172 | 37 | 35 | 310 | 4.2 | Ke [20]: 1.8 nM
Oc1ccc2c3c1OC1c4[nH]c5cccc(OCc6ccccc6)c5c4C[C@@]4(O)[C@@H](C2)N(CC2CC2)CC[C@]314 (stereo partly drawn) | 0.109 | 0.0172 | 0.0741 | 24 | 0.539 | 36 | 0.0148 | – | – | 0.36 | – | 86 | 70 | – | – | –
Oc1ccc2c3c1OC1c4[nH]c5ccc(/C=C/c6ccccn6)cc5c4C[C@@]4(O)[C@@H](C2)N(CC2CC2)CC[C@]314 (stereo partly drawn) | 0.0214 | 0.004 | 0.0174 | 21 | 0.0201 | 5 | 0.0037 | – | – | 0.076 | – | – | – | – | – | IC50 [2]: 0.22 µM; Selectivity ratio [4]: 12; Ratio [21]: Agonist; Ratio [22]: Agonist; IC50 [11]: 2.6 µM
Oc1ccc2c3c1OC1c4[nH]c5cc(-c6ccccc6)ccc5c4C[C@@]4(O)[C@@H](C2)N(CC2CC2)CC[C@]314 (stereo partly drawn) | 0.66 | 0.0142 | 0.299 | 71 | 0.632 | 35 | 0.018 | 49 | 21 | 1.28 | – | 2 | 36 | – | – | –
